What was measured:
[1] = target: T1, Metabotropic glutamate receptor 5 (Rattus norvegicus, UniProt P31424); experiment: Displacement of [3H]-M-MPEP from mGluR5 in rat cerebrocortical membranes; format: cell membranes, Membrane
Method in brief: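 Displacement run in duplicate or triplicate, with curves of at least six concentrations. IC50 was converted to Ki by Cheng-Prusoff, using Kd from a Scatchard plot.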

[2] = target: T1, Metabotropic glutamate receptor 5; experiment: Allosteric modulation of mGluR5 in E17 rat neuronal cultures assessed as inhibition of (S)-3,5-dihydroxyphenylglycine-induced calcium level; format: functional
Method in brief: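 Primary neocortical cultures from E17 rat embryos, grown at least 5 days, then loaded with the Ca2+ dye fluo-4/AM. Baseline and agonist-evoked fluorescence signals were recorded on a plate reader fluorometer.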

[3] = target: Metabotropic glutamate receptor 5 (Homo sapiens, UniProt P41594); experiment: Binding affinity to human mGluR5
Sequence of Metabotropic glutamate receptor 5 (Homo sapiens, UniProt P41594) (P41594 whole entry): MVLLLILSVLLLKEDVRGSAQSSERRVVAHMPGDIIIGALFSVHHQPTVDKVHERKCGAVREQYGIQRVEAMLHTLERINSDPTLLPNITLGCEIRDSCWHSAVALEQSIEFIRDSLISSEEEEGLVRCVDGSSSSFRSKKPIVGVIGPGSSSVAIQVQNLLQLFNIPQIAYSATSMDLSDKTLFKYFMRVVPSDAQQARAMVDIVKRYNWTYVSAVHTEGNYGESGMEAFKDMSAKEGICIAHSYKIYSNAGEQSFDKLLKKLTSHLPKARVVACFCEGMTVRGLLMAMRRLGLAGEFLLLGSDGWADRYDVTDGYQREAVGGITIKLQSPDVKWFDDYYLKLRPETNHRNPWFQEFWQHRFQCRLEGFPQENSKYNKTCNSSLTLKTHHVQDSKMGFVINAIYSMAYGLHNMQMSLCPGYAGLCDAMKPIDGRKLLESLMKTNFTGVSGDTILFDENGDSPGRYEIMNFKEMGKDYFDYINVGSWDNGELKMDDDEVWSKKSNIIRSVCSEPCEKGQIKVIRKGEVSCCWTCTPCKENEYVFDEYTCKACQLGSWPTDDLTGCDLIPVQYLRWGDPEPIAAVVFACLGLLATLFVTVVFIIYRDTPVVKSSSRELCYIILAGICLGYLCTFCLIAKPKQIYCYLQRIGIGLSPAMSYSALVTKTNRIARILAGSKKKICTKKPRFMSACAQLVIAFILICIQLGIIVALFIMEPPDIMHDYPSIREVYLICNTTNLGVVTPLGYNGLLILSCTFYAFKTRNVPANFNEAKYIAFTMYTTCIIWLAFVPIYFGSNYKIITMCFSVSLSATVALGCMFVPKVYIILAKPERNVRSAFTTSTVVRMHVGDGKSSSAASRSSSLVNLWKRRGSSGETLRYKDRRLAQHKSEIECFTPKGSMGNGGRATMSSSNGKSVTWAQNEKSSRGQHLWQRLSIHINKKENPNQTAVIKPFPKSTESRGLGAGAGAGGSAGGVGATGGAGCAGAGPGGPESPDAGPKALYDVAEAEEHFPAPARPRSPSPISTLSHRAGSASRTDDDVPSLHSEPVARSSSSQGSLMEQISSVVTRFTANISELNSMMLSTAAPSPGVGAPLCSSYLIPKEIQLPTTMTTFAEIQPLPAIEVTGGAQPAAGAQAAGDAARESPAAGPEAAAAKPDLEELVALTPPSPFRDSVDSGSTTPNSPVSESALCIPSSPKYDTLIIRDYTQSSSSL
Method in brief: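 Run in duplicate or triplicate, with concentration-displacement curves of at least six concentrations giving IC50. Ki derived by Cheng-Prusoff, using the radioligand Kd determined from a Scatchard plot.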

T1 sequence (P31424 whole entry): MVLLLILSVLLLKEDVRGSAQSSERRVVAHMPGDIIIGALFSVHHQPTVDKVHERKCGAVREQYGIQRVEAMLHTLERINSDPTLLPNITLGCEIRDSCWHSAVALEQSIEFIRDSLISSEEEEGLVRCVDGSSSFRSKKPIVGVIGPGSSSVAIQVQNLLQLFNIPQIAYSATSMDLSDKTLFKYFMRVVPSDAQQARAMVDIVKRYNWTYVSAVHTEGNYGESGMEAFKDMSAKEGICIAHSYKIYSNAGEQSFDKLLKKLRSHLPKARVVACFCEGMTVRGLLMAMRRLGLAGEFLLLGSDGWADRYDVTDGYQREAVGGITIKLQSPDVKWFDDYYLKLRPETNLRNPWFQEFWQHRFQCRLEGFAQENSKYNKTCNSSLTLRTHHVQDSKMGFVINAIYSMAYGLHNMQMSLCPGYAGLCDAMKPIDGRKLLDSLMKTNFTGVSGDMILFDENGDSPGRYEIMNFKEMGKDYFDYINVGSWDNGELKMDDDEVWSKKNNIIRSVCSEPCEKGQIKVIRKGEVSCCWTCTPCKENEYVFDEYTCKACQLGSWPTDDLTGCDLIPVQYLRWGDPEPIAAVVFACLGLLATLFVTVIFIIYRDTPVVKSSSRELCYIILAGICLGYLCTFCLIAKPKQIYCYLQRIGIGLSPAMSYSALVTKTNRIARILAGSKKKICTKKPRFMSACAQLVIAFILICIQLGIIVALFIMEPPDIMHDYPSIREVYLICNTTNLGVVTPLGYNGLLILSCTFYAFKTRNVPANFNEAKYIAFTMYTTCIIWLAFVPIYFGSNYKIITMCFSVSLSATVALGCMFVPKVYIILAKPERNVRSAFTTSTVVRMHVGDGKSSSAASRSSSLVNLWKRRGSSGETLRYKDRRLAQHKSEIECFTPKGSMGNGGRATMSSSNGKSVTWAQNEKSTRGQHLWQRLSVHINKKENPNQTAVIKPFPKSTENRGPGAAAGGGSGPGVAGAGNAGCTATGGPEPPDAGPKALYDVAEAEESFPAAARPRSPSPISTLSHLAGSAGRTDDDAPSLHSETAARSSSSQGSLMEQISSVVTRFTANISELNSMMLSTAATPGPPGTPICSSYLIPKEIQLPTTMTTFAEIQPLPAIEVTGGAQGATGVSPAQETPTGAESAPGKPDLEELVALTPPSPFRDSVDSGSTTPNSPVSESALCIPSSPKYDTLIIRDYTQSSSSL

Row | Compound | Ki [1] [nM] | IC50 [2] [nM] | Ki [3] [nM]
1 | O=C(C1CCC1)N1CCCC[C@@H]1c1nnn(-c2cccc(Cl)c2)n1 | 57.5 |  | 
2 | O=C(C1CCC1)N1CCCC[C@H]1c1nnn(-c2cccc(Cl)c2)n1 | 741 |  | 
3 | N#Cc1cccc(-c2noc(C3CCCCN3C(=O)c3cccs3)n2)c1 (racemic) | 200 | 1740 | 
4 | COc1cccc(-c2noc(C3CCCCN3C(=O)C3CCC3)n2)c1 (racemic) | 182 | 501 | 
5 | COCC(=O)N1CCCC1c1nc(-c2cccc(C)c2)no1 (racemic) | 186 | 30200 | 
6 | O=C(c1ccco1)N1CSCC1c1nc(-c2cccc(Cl)c2)no1 (racemic) | 195 | 1050 | 
7 | O=C(c1cccs1)N1CCCC1c1nc(-c2cccc(Cl)c2)no1 (racemic) | 195 | 30200 | 
8 | N#Cc1cccc(-n2nnc(C3CCCCN3C(=O)C3CCC3)n2)c1 (racemic) | 229 |  | 
9 | O=C(c1cccs1)N1CCCC(c2nnn(-c3cccc(Cl)c3)n2)C1 (racemic) | 316 |  | 
10 | O=C(c1ccc(Br)o1)N1CCCCC1c1nnn(-c2cccc(F)c2)n1 (racemic) | 457 |  | 
11 | Cc1cccc(-c2noc(C3CCCCN3C(=O)C3CCC3)n2)c1 (racemic) | 126 | 490 | 
12 | Cc1cccc(-c2noc(C3CCCN3C(=O)c3ccc(C)s3)n2)c1 (racemic) | 145 | 1000 | 
13 | Cc1cccc(-n2nnc(C3CCCCN3C(=O)C3CCC3)n2)c1 (racemic) | 72.4 | 224 | 
14 | O=C(C1CCCC1)N1CCCCC1c1nnn(-c2cccc(Cl)c2)n1 (racemic) | 87.1 | 295 | 
15 | Cc1ccc(C(=O)N2CSCC2c2nc(-c3cccc(Cl)c3)no2)s1 (racemic) | 83.2 | 759 | 
16 | Cc1ccc(C(=O)N2CCCC2c2nc(-c3cccc(Cl)c3)no2)s1 (racemic) | 123 | 6610 | 
17 | Cc1ccc(C(=O)N2CCCC2c2nnn(-c3cccc(Cl)c3)n2)s1 (racemic) | 89.1 | 251 | 
18 | Cc1cccc(-n2nnc(C3CCCCN3C(=O)C3CCCC3)n2)c1 (racemic) | 102 |  | 
19 | Cc1ccc(C(=O)N2CCCC2c2nnn(-c3cccc(Cl)c3)n2)o1 (racemic) | 105 |  | 
20 | O=C(c1ccco1)N1CCCCC1c1nnn(-c2cccc(Cl)c2)n1 (racemic) | 126 |  | 
21 | CC(C)C(=O)N1CCCCC1c1nnn(-c2cccc(Cl)c2)n1 (racemic) | 138 |  | 
22 | O=C(C1CCC1)N1CCCCC1c1nnn(-c2cccc(Cl)c2)n1 (racemic) | 77.6 | 339 | 
23 | CN1CC(=O)N=C1NC(=O)Nc1cccc(Cl)c1 [FENOBAM ANHYDROUS] |  |  | 6.76

Source: ChEMBL document CHEMBL1158608, “Hit-to-lead optimization of disubstituted oxadiazoles and tetrazoles as mGluR5 NAMs” (Bioorg Med Chem Lett, 2010)
